ChEMBL document CHEMBL1817574, “Development of novel conformation-constrained cytotoxic derivatives of cheliensisin A by embedment of small heterocycles” (Eur J Med Chem, 2011)

Experiments:
[1] = tested on: HL-60; test: Cytotoxicity against human HL60 cells after 48 hrs by MTT assay; assay type: functional, cell-based; conditions: HL-60, 48 h
How it was run: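 Log-phase HL-60 cells were seeded at 1.25 × 10⁵ cells/mL and treated in four replicates across various concentrations for 48 h. MTT (5 mg/mL solution) was then added and incubated a further 4 h. The wells were then solubilised with 10% SDS–5% isobutanol–0.012 mol/L HCl before the colorimetric read-out.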

[2] = tested on: SMMC-7721; test: Cytotoxicity against human SMMC7721 cells after 48 hrs by MTT assay; assay type: functional, cell-based; conditions: SMMC-7721, 48 h
[3] = tested on: A549; test: Cytotoxicity against human A549 cells after 48 hrs by MTT assay; assay type: functional, cell-based; conditions: A549, 48 h
[4] = tested on: SK-BR-3; test: Cytotoxicity against human SKBR3 cells after 48 hrs by MTT assay; assay type: functional, cell-based; conditions: SK-BR-3, 48 h
[5] = tested on: PANC-1; test: Cytotoxicity against human PANC1 cells after 48 hrs by MTT assay; assay type: functional, cell-based; conditions: PANC-1, 48 h
[6] = Chemical stability of the compound in 0.1 M phosphate buffer at pH 7.0 at 0.1 mg/mL after 12 hrs by HPLC analysis; assay type: physicochemical; conditions: pH 7, 12 h
[7] = tested on: HL-60; test: Ratio IC50 for cheliensisin A to compound for human HL60 cells after 48 hrs by MTT assay; assay type: functional

Stability [6]	Structure (SMILES)	IC50 [1]	IC50 [2]	IC50 [3]	IC50 [4]	IC50 [5]	Ratio IC50 [7]
–	CC(=O)O[C@H]1C=CC(=O)O[C@@H]1[C@H]1N=C(c2ccccc2)O[C@@H]1c1ccccc1	> 40 µM	> 40 µM	> 40 µM	> 40 µM	> 40 µM	–
–	CC(=O)O[C@H]1C=CC(=O)O[C@@H]1[C@@H]1N=C(c2ccccc2)O[C@@H]1c1ccccc1	4.3 µM	17.7 µM	18.3 µM	3.65 µM	12.8 µM	–
–	CC(=O)O[C@H]1C=CC(=O)O[C@@H]1[C@H]1N=C(Cc2ccccc2)O[C@@H]1c1ccccc1	17.8 µM	> 40 µM	> 40 µM	35.2 µM	> 40 µM	–
–	C/C=C/C1=N[C@@H]([C@H]2OC(=O)C=C[C@@H]2OC(C)=O)[C@@H](c2ccccc2)O1	1.26 µM	14.5 µM	30.7 µM	2.22 µM	3.87 µM	–
–	C/C=C\C1=N[C@H]([C@H]2OC(=O)C=C[C@@H]2OC(C)=O)[C@@H](c2ccccc2)O1	4.59 µM	27 µM	> 40 µM	> 40 µM	23 µM	–
–	C/C=C/C1=N[C@H]([C@H]2OC(=O)C=C[C@@H]2OC(C)=O)[C@@H](c2ccccc2)O1	6.93 µM	> 40 µM	> 40 µM	18 µM	24.4 µM	–
Stable	CC(=O)O[C@H]1C=CC(=O)O[C@@H]1[C@@H]1N=C(/C=C/c2ccccc2)O[C@@H]1c1ccccc1	0.48 µM	21 µM	18.9 µM	4.03 µM	4.1 µM	4
–	CC(=O)O[C@H]1C=CC(=O)O[C@@H]1[C@H]1N=C(/C=C/c2ccccc2)O[C@@H]1c1ccccc1	4.05 µM	24 µM	21.9 µM	23.1 µM	21.1 µM	–
–	CC(=O)O[C@H]1C=CC(=O)O[C@@H]1[C@H]1N=C(C)O[C@@H]1c1ccccc1	2.52 µM	16.3 µM	> 40 µM	7.26 µM	16.6 µM	–
–	CC(=O)O[C@H]1C=CC(=O)O[C@@H]1[C@H]1N=C(C(=O)c2ccccc2)O[C@@H]1c1ccccc1	> 40 µM	> 40 µM	> 40 µM	> 40 µM	> 40 µM	–
Stable	CC(=O)O[C@H]1C=CC(=O)O[C@@H]1c1nc(/C=C/c2ccccc2)oc1-c1ccccc1	5.89 µM	24.6 µM	24.8 µM	7.36 µM	7.22 µM	–
–	C/C=C\c1nc([C@H]2OC(=O)C=C[C@@H]2OC(C)=O)c(-c2ccccc2)o1	> 40 µM	> 40 µM	> 40 µM	> 40 µM	> 40 µM	–
–	CC(=O)O[C@H]1C=CC(=O)O[C@@H]1c1nc(-c2ccccc2)oc1-c1ccccc1	2.59 µM	15.7 µM	14.7 µM	12 µM	13.9 µM	–
–	CC(=O)O[C@H]1C=CC(=O)O[C@@H]1[C@H](NC(=O)c1ccccc1)[C@H](O)c1ccccc1	> 40 µM	> 40 µM	> 40 µM	> 40 µM	> 40 µM	–
–	CC(=O)O[C@H]1C=CC(=O)O[C@@H]1[C@@H](NC(=O)Cc1ccccc1)[C@H](O)c1ccccc1	5.19 µM	> 40 µM	> 40 µM	38.8 µM	> 40 µM	–
–	CC(=O)O[C@H]1C=CC(=O)O[C@@H]1[C@@H](NC(=O)/C=C/c1ccccc1)[C@H](O)c1ccccc1	> 40 µM	> 40 µM	> 40 µM	> 40 µM	> 40 µM	–
Stable	CC(=O)O[C@H]1C=CC(=O)O[C@@H]1/C=C/c1ccccc1	2.68 µM	29 µM	38.8 µM	4.63 µM	7.95 µM	–
–	CC(=O)O[C@H]1C=CC(=O)O[C@@H]1[C@@H](O)[C@@H](Nc1ccccc1)c1ccccc1	> 40 µM	> 40 µM	> 40 µM	> 40 µM	> 40 µM	–
–	CC(=O)O[C@H]1C=CC(=O)O[C@@H]1[C@@H](O)[C@H](O)c1ccccc1	> 40 µM	> 40 µM	> 40 µM	> 40 µM	> 40 µM	–
–	CC(=O)O[C@H]1C=CC(=O)O[C@H]1[C@H]1OC(C)(C)O[C@@H]1c1ccccc1	> 40 µM	> 40 µM	> 40 µM	> 40 µM	> 40 µM	–
–	CC(=O)O[C@H]1C=CC(=O)O[C@H]1[C@H]1OC(=O)O[C@@H]1c1ccccc1	> 40 µM	> 40 µM	> 40 µM	> 40 µM	> 40 µM	–
Stable	CC(=O)O[C@H]1C=CC(=O)O[C@H]1[C@H]1O[C@@H]1c1ccccc1 [CHELIENSISIN A]	1.97 µM	4.7 µM	5.99 µM	20.3 µM	25.7 µM	–
